Source: ChEMBL document CHEMBL4033733, “Enterovirus inhibitory activity of C-8-tert-butyl substituted 4-aryl-6,7,8,9-tetrahydrobenzo[4,5]thieno[3,2-e][1,2,4]triazolo[4,3-a]pyrimidin-5(4H)-ones” (Bioorg Med Chem Lett, 2017)

Key:
rhinovirus A21 = assay: Antiviral activity against human rhinovirus 21 infected in human H1HeLa cells assessed as reduction in virus-induced cytopathicity incubated for 3 days by MTT assay; format: functional, cell-based; details: Rhinovirus A, H1-HeLa, 72 h
Outline: (§1)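 H1 HeLa cells infected with rhinovirus (14, 21 or 71); EC50 is the concentration restoring 50% viability of the infected cells. Pleconaril served as reference.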

Poliovirus 3 = assay: Antiviral activity against human poliovirus 3 infected in human HeLa cells assessed as reduction in virus-induced cytopathicity incubated for 3 days by MTT assay; format: functional, cell-based; details: Enterovirus C, 72 h
Outline: (§2)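 Cytopathic-effect reduction assay in HeLa cells infected with coxsackievirus B1, B3 or poliovirus 3, with pleconaril as reference. EC50 is the concentration that improves viability of infected HeLa cells by 50%. CC50 is the concentration that reduces viability of uninfected HeLa cells by 50%. SI is CC50/EC50.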

[1] = Cytotoxicity in human HeLa cells assessed as reduction in cell viability incubated for 3 days by MTT assay; format: cell-based
Outline: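 Uninfected HeLa cells; CC50 is the concentration lowering cell viability by 50%.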

Coxsackievirus B3 = assay: Antiviral activity against human coxsackievirus B3 infected in human HeLa cells assessed as reduction in virus-induced cytopathicity incubated for 3 days by MTT assay; format: functional, cell-based; details: Enterovirus B, 72 h
Outline: (§3)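 HeLa cells infected with enterovirus (coxsackievirus B1 or B3); protection from virus-induced cytopathic effect measured. EC50 is the concentration restoring 50% viability of the infected cells. Pleconaril served as reference.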

[2] = Cytotoxicity in human H1HeLa cells assessed as reduction in cell viability incubated for 3 days by MTT assay; format: cell-based, H1-HeLa
Outline: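 Uninfected H1 HeLa cells; CC50 is the concentration lowering cell viability by 50%.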

Coxsackievirus B1 = assay: Antiviral activity against human coxsackievirus B1 infected in human HeLa cells assessed as reduction in virus-induced cytopathicity incubated for 3 days by MTT assay; format: functional, cell-based; details: Enterovirus B, 72 h; outline: as §3
[3] = Antiviral activity against human rhinovirus 71 infected in human H1HeLa cells assessed as reduction in virus-induced cytopathicity incubated for 3 days by MTT assay; format: functional, cell-based, Human rhinovirus A71; details: Rhinovirus A, H1-HeLa, 72 h; outline: as §1
rhinovirus B14 = assay: Antiviral activity against human rhinovirus 14 infected in human H1HeLa cells assessed as reduction in virus-induced cytopathicity incubated for 3 days by MTT assay; format: functional, cell-based; details: Rhinovirus B, H1-HeLa, 72 h; outline: as §1
Liver [4] = assay: Stability in human liver microsomes assessed as compound remaining by mass spectrometry; format: ADME, microsome
Outline: (§4)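 Phase I metabolic stability in human or rat liver microsomes, with buspirone as reference. Parent compound remaining was quantified by quantitative mass spectrometry and expressed as a percentage.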

Liver [5] = assay: Stability in rat liver microsomes assessed as compound remaining by mass spectrometry; format: ADME, microsome; outline: as §4
[6] = Selectivity index, ratio of CC50 for human HeLa cells to EC50 for human poliovirus 3 infected in human HeLa cells; format: toxicity, cell-based; details: read-out: Ratio CC50/EC50; outline: as §2
[7] = Selectivity index, ratio of CC50 for human HeLa cells to EC50 for human coxsackievirus B3 infected in human HeLa cells; format: toxicity, cell-based; details: read-out: Ratio CC50/EC50; outline: as §2
[8] = Selectivity index, ratio of CC50 for human HeLa cells to EC50 for human coxsackievirus B1 infected in human HeLa cells; format: toxicity, cell-based; details: read-out: Ratio CC50/EC50; outline: as §2

| SMILES | EC50 (rhinovirus A21) [µM] | EC50 (Poliovirus 3) [µM] | CC50 at 72 h [1] [µM] | EC50 (Coxsackievirus B3) [µM] | CC50 at 72 h [2] [µM] | EC50 (Coxsackievirus B1) [µM] | EC50 [3] [µM] | EC50 (rhinovirus B14) [µM] | Stability (Liver [4]) [%] | Stability (Liver [5]) [%] | selectivity ratio [6] | selectivity ratio [7] | selectivity ratio [8] |
| --- | --- | --- | --- | --- | --- | --- | --- | --- | --- | --- | --- | --- | --- |
| CC(C)(C)C1CCc2c(sc3c2c(=O)n(-c2ccccc2)c2nnc(-c4ccccc4)n32)C1 (stereo unspecified) | > 8.7 | > 31.9 | 31.9 | > 31.9 | 8.7 | > 31.9 | > 8.7 | > 8.7 |  |  |  |  |  |
| Cc1ccc(-n2c(=O)c3c4c(sc3n3cnnc23)CC(C(C)(C)C)CC4)cc1 (stereo unspecified) | 2.4 | 1.94 | 32.8 | 12.9 | 11.1 | 14.3 | 1.8 | 1.8 |  |  |  |  |  |
| O=C1CC2(CCCC2)CC(=O)N1CCCCN1CCN(c2ncccn2)CC1 [BUSPIRONE] |  |  |  |  |  |  |  |  | 3.52 | 0.119 |  |  |  |
| CC(C)(C)C1CCc2c(sc3c2c(=O)n(-c2ccc(Cl)cc2)c2nncn32)C1 (stereo unspecified) | > 18.8 | 8.35 | 36.5 | > 36.5 | 18.8 | > 36.5 | 3.8 | 3.7 |  |  |  |  |  |
| Cc1cc(CCCOc2c(C)cc(-c3noc(C(F)(F)F)n3)cc2C)on1 [PLECONARIL] | 0.083 | 0.51 | 42.8 | > 42.8 | 53.5 | 0.13 | 0.013 | 0.31 |  |  |  |  |  |
| O=c1c2c3c(sc2n2cnnc2n1-c1ccccc1)CC(c1ccccc1)CC3 (stereo unspecified) | > 27.6 | > 27.5 | 27.5 | > 27.5 | 27.6 | > 27.5 | > 27.6 | 19.4 |  |  |  |  |  |
| CC(C)(C)C1CCc2c(sc3c2c(=O)n(-c2ccccc2)c2nncn32)C1 (stereo unspecified) | 2.5 | 1.95 | > 100 | 8.65 | 9.6 | 8.85 | 1.6 | 1.7 | 63.2 | 51.5 | > 51.2 | > 11.5 | > 11.2 |
| CC(C)(C)C1CCc2c(sc3c2c(=O)n(-c2ccccc2Cl)c2nncn32)C1 (stereo unspecified) | 14.7 | 1.84 | 26.3 | 16.2 | 20.7 | 19.5 | 3.9 | 2.5 |  |  |  |  |  |
| CC(C)(C)C1CCc2c(sc3c2c(=O)n(-c2cccc(Cl)c2)c2nncn32)C1 (stereo unspecified) | > 15 | 9.63 | 38.3 | > 38.3 | 15 | 17.8 | 3.8 | 2.1 |  |  |  |  |  |
| CC1(C)CCc2c(sc3c2c(=O)n(-c2ccccc2)c2nncn32)C1 | > 76.5 | > 54.8 | 54.8 | > 54.8 | 76.5 | > 54.8 | > 76.5 | > 76.5 |  |  |  |  |  |
| CC(C)(C)C1CCc2c(sc3c2c(=O)n(-c2ccccc2)c2nnc(N)n32)C1 (stereo unspecified) | > 35.4 | > 45.9 | 45.9 | > 45.9 | 35.4 | > 45.9 | 12.8 | 8.2 |  |  |  |  |  |
| CCCC1CCc2c(sc3c2c(=O)n(-c2ccccc2)c2nncn32)C1 (stereo unspecified) | > 31.7 | 20 | 41 | > 41 | 31.7 | > 41 | 14 | 18.1 |  |  |  |  |  |
| O=c1c2c3c(sc2n2cnnc2n1-c1ccccc1)CCCC3 | > 100 | > 100 | > 100 | > 100 | > 100 | > 100 | > 100 | > 100 |  |  |  |  |  |
| CC(C)(C)C1CCc2c(sc3c2c(=O)n(-c2cccc(Br)c2)c2nncn32)C1 (stereo unspecified) | 20 | 13.2 | 32.9 | > 32.9 | 26.3 | 15.6 | 15.9 | 3.5 |  |  |  |  |  |
| CC1CCCc2sc3c(c21)c(=O)n(-c1ccccc1)c1nncn31 (stereo unspecified) | > 100 | > 100 | > 100 | > 100 | > 100 | > 100 | > 100 | > 100 |  |  |  |  |  |
| Cc1ccc(-c2ccc(-n3c(=O)c4c5c(sc4n4cnnc34)CC(C(C)(C)C)CC5)cc2)cc1 (stereo unspecified) | > 16.9 | 47 | > 100 | 46.8 | 16.9 | 55.4 | > 16.9 | > 16.9 |  |  |  |  |  |
| CC1(C)Cc2c(sc3c2c(=O)n(-c2ccccc2)c2nncn32)C(C)(C)C1 | > 9.6 | > 9.09 | 9.09 | > 9.09 | 9.6 | > 9.09 | > 9.6 | > 9.6 |  |  |  |  |  |
| Cc1nnc2n(-c3ccccc3)c(=O)c3c4c(sc3n12)CC(C(C)(C)C)CC4 (stereo unspecified) | > 35.9 | > 45.1 | 45.1 | > 45.1 | 35.9 | > 45.1 | 4.6 | 4.3 |  |  |  |  |  |
| CC(C)(C)C1CCc2c(sc3c2c(=O)n(-c2ccccc2)c2nnc(S)n32)C1 (stereo unspecified) | 19.4 | > 45.1 | 45.1 | > 45.1 | 40.1 | > 45.1 | 9.1 | 10.1 |  |  |  |  |  |
| Cc1ccccc1-n1c(=O)c2c3c(sc2n2cnnc12)CC(C(C)(C)C)CC3 (stereo unspecified) | > 35.4 | 3.44 | 39.1 | 9.22 | 35.4 | 9.83 | 10.1 | 8.8 |  |  |  |  |  |
| CC(C)(C)C1CCc2c(sc3c2c(=O)n(-c2ccc(Br)cc2)c2nncn32)C1 (stereo unspecified) | > 11 | 12.6 | 30.5 | > 30.5 | 11 | > 30.5 | 2.3 | 2 |  |  |  |  |  |
| COc1ccc(-n2c(=O)c3c4c(sc3n3cnnc23)CC(C(C)(C)C)CC4)cc1 (stereo unspecified) | 2.6 | 3.63 | 39.1 | > 39.1 | 21.9 | > 39.1 | 1.8 | 1.9 |  |  |  |  |  |
| CC(C)(C)C1CCc2c(sc3c2c(=O)n(-c2ccc(C(F)(F)F)cc2)c2nncn32)C1 (stereo unspecified) | > 31.4 | > 35.5 | 35.5 | > 35.5 | 31.4 | > 35.5 | > 31.4 | > 31.4 |  |  |  |  |  |
| CC1CCc2c(sc3c2c(=O)n(-c2ccccc2)c2nncn32)C1 (stereo unspecified) | > 69 | > 79 | 79 | > 79 | 69 | > 79 | > 69 | 16.4 |  |  |  |  |  |
